Laboratory results published in ChEMBL document CHEMBL2321761, “Discovery of novel dual inhibitors of the wild-type and the most prevalent drug-resistant mutant, S31N, of the M2 proton channel from influenza A virus” (J Med Chem, 2013).

System: Influenza A virus
Experiment: Inhibition of Influenza A virus wild type M2 proton channel expressed in Xenopus laevis oocyte at 100 uM after 2 mins by two-electrode […] clamp assay
In short: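 Full-length AM2 (WT) was expressed in Xenopus oocyte membranes and recorded by two-electrode voltage clamp during low-pH activation. Percent inhibition was read after only 2 min of exposure, before equilibrium was reached. IC50 values from this read-out are apparent kinetic values, not equilibrium dissociation constants.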

| Structure (SMILES) | inhibition |
| --- | --- |
| COc1ccc(CN(C)C23CC4CC(CC(C4)C2)C3)cc1 | 34% |
| COC(=O)[C@H](Cc1cnc[nH]1)NCC12CC3CC(CC(C3)C1)C2 | 27% |
| Oc1ccc(CNC23CC4CC(CC(C4)C2)C3)cc1O | 44% |
| O=[N+]([O-])c1ccccc1CNC12CC3CC(CC(C3)C1)C2 | 48% |
| OCc1ccc(CNC23CC4CC(CC(C4)C2)C3)cc1 | 26% |
| C[C@@H]1[C@@H](/N=C/c2ccc(O)cc2)C[C@H]2C[C@@H]1C2(C)C | 91% |
| c1cc2c(cc1CNC13CC4CC(CC(C4)C1)C3)OCO2 | 54% |
| c1cc(CNC23CC4CC(CC(C4)C2)C3)co1 | 73% |
| N#Cc1ccc(CNC23CC4CC(CC(C4)C2)C3)cc1 | 36% |
| Oc1ccc(CNC23CC4CC(CC(C4)C2)C3)c(Cl)c1 | 78% |
| Oc1ccc(CNC23CC4CC(CC(C4)C2)C3)cc1 | 67% |
| COc1ccc(CNC23CC4CC(CC(C4)C2)C3)cc1 | 43% |
| NC(=O)c1ccc(CNC23CC4CC(CC(C4)C2)C3)cc1 | 7% |
| c1nc2cc(CNC34CC5CC(CC(C5)C3)C4)ccc2[nH]1 | 26% |
| Fc1ccc(CNC23CC4CC(CC(C4)C2)C3)cc1 | 77% |
| Nc1ccc(CNC23CC4CC(CC(C4)C2)C3)cc1 | 31% |
| COc1ccc(CNC23CC4CC(CC(C4)C2)C3)cc1O | 46% |
| c1cnn(-c2ccc(CNC34CC5CC(CC(C5)C3)C4)cc2)c1 | 4% |
| COc1cc(CNC23CC4CC(CC(C4)C2)C3)ccc1O | 76% |
| C[S+]([O-])c1ccc(CNC23CC4CC(CC(C4)C2)C3)cc1 (stereo unspecified) | 2% |
| COc1ccccc1CNC12CC3CC(CC(C3)C1)C2 | 22% |
| CC(=O)Nc1ccc(CNC23CC4CC(CC(C4)C2)C3)cc1 | 3% |
| Oc1ccc(/C=N/C23CC4CC(CC(C4)C2)C3)cc1 | 81% |

| Structure (SMILES) | inhibition |
| --- | --- |
| CC(=O)c1ccc(CNC23CC4CC(CC(C4)C2)C3)cc1 | 2% |
| NCc1ccc(CNC23CC4CC(CC(C4)C2)C3)cc1 | 3% |
| O=[N+]([O-])c1cc(CNC23CC4CC(CC(C4)C2)C3)ccc1O | 66% |
| COc1ccc(CNC23CC4CC(CC(C4)C2)C3)c(O)c1 | 56% |
| COc1ccc(CNC23CC4CC(CC(C4)C2)C3)c(OC)c1 | 16% |
| COc1ccc(COC23CC4CC(CC(C4)C2)C3)cc1 | 51% |
| Oc1ccc(CNC23CC4CC(CC(C4)C2)C3)c(O)c1 | 64% |
| Oc1ccc(CNC23CC4CC(CC(C4)C2)C3)cc1F | 65% |
| COc1cc(O)ccc1CNC12CC3CC(CC(C3)C1)C2 | 0% |
| c1cc(CNC23CC4CC(CC(C4)C2)C3)ccn1 | 6% |
| Oc1ccc(CNC23CC4CC(CC(C4)C2)C3)cc1Cl | 78% |
| OC1CCC(CNC23CC4CC(CC(C4)C2)C3)CC1 (racemic) | 16% |
| Oc1ccccc1CNC12CC3CC(CC(C3)C1)C2 | 81% |
| c1cc(-c2nnn[nH]2)ccc1CNC12CC3CC(CC(C3)C1)C2 | 6% |
| c1cn(-c2ccc(CNC34CC5CC(CC(C5)C3)C4)cc2)cn1 | 4% |
| CS(=O)(=O)c1ccc(CNC23CC4CC(CC(C4)C2)C3)cc1 | 45% |
| CC(C)(C)OC(=O)Nc1ccc(CNC23CC4CC(CC(C4)C2)C3)cc1 | 13% |
| c1ccc(CNC23CC4CC(CC(C4)C2)C3)cc1 | 77% |
| c1ccc(CNC23CC4CC(CC(C4)C2)C3)nc1 | 12% |
| c1cc2cn[nH]c2cc1CNC12CC3CC(CC(C3)C1)C2 | 79% |
| O=[N+]([O-])c1ccc(CNC23CC4CC(CC(C4)C2)C3)cc1 | 49% |
| Oc1cccc(CNC23CC4CC(CC(C4)C2)C3)c1 | 88% |
| Oc1cc(F)ccc1CNC12CC3CC(CC(C3)C1)C2 | 87% |
